Screening data: PubChem, several laboratories
A selection: hits, their analogues and other compounds. The true share with any hit is near 3%.
Beta2AR agonist = agonists of human beta-2 adrenergic receptor inducing internalization; Am2.2-beta2AR cells, FAP receptor internalization, flow cytometry; response, % (concentration not given with the values); actives 0.43% (n = 340,000); AID 504454;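 active = response above a set limit, near 3 SD of response in nonfluorescent compounds, cut at about 42% in these data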
ABHD5 PLIN5 PPI = blocks binding of human ABHD5 to perilipin-5 | Q00G26+Q8WTS1 | AID 602281 | actives 0.78% (n = 360,000) | Split G. princeps luciferase complementation, luminescence, 4 h | inhibition, % at 4 µM;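 active = inhibition above the mean inhibition across every tested compound plus 3 SD, cut at about 22% in these data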;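 also: 0% = DMSO only wells and the 100% control is not disclosed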
Target sequence (Q00G26 whole entry, looked up): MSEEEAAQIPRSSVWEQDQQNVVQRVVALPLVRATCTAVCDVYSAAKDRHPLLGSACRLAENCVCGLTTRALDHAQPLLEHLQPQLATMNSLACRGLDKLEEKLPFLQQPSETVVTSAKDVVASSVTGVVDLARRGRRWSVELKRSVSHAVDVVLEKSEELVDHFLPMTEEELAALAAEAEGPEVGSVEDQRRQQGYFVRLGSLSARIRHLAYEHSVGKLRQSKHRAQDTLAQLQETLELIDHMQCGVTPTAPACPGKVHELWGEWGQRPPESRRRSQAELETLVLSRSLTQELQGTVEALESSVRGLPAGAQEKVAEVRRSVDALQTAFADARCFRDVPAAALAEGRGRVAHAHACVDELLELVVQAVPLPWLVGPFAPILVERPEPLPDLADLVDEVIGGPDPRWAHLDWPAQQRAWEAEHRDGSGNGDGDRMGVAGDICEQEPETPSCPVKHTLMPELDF
Target sequence (Q8WTS1 whole entry, looked up): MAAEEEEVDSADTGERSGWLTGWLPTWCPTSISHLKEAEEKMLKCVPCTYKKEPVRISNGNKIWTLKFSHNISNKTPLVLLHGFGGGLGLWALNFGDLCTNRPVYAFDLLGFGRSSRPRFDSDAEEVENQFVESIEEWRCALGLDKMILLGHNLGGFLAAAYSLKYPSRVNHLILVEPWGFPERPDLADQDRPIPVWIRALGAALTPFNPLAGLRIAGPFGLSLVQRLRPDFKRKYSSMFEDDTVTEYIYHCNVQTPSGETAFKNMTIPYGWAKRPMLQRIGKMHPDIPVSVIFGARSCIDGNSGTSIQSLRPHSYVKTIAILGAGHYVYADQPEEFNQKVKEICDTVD
MC4R ag barr = human MC4R agonism via beta-arrestin. U2OS MC4R beta-arrestin complementation, luminescence; percent of melanotan II response, DMSO zero. actives 0.98% (n = 360,000). AID 540308. activation, % at 8.9 µM. P32245;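 active = activation above a per-plate cutoff, the mean activation of sample wells on that plate plus 3 SD, cut at about 8% in these data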
MC4R antagonist = antagonists of human melanocortin 4 receptor (MC4R); P32245; MC4R-expressing cells, MTII-stimulated cAMP, LANCE TR-FRET; inhibition, % at 6.5 µM; actives 0.48% (n = 360,000);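 active = inhibition above its plate's cutoff, the mean of tested wells on that plate plus 3 SD, cut at about 29% in these data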;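 also: 0% = Melanotan II alone and 100% = Melanotan II plus saturating MCL0020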
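System: U2OS-MC4R stable cell line; Technique: Eu-cAMP/anti-cAMP TR-FRET, emission 671 nm; Repeats: single well per compound; Also added: Melanotan II; Dosing: one concentration, 6.5 µM nominal; Schedule: 30-min compound, 1-h challenge, 1-h detection, room temperature.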
PfG6PD inh = PfG6PD (Plasmodium falciparum) enzyme inhibition | AID 504690 | PfGluPho enzyme, NADPH resazurin-diaphorase fluorescence | inhibition, % at 20 µM | actives 0.78% (n = 350,000);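 active = inhibition reaching at least a set limit at 20 µM in the primary screen, cut at about 59% in these data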;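 also: 0% = DMSO wells with substrate and 100% = DMSO wells lacking glucose-6-phosphate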
PfG6PD confirm = confirmation of Plasmodium falciparum G6PD inhibitors; shares compounds with PfG6PD inh; recombinant PfGluPho, NADPH-diaphorase-resazurin fluorescence; inhibition, % at 20 µM; actives 34% (n = 2,400); AID 504753;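 active = inhibition of at least 50% at 20 µM in any single replicate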;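 also: 0% = DMSO with substrate and 100% = DMSO lacking glucose-6-phosphate substrate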
Diaph ctr 10uM = diaphorase inhibition or oxidation at 10 uM NADPH; shares compounds with PfG6PD inh; diaphorase-coupled resazurin reduction, fluorescence, NADPH 10 uM; inhibition, % at 20 µM; actives 39% (n = 820);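 active = average inhibition reaching 50% or more with the compound at 20 µM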;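 also: resorufin red fluorescence formed as diaphorase reduces resazurin using NADPH; 0% = DMSO with enzyme and 100% = DMSO without enzyme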
Diaph ctr 30uM = inhibits diaphorase or oxidizes, flagging false PfG6PD hits | shares compounds with PfG6PD inh | Diaphorase/resazurin coupled assay, resorufin fluorescence, 30 uM NADPH | inhibition, % at 20 µM | actives 29% (n = 820);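 active = inhibition averaging 50% or more, tested at 20 µM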;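 also: 0% = DMSO with enzyme and 100% = DMSO wells lacking diaphorase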
Active calls of the source: *; . = not tested or not shown.

SMILES	Beta2AR agonist	ABHD5 PLIN5 PPI	MC4R ag barr	MC4R antagonist	PfG6PD inh	PfG6PD confirm	others
CC1C=CCC2C(=O)N(c3cccc(C(=O)Nc4ccc(Br)cc4)c3)C(=O)C12 (centres undefined)	12	-14	-4	17	14	.
O=C(Cc1cccs1)Nc1nnc(SCC(=O)NC2CCCCC2)s1	-4	-5	-1	-3	-17	.
CN(C)CCNC(=O)c1cccc2ccc(-c3ccc(-c4ccccc4)cc3)nc12	-1	11	3	2	95*	15
N#Cc1c(C#N)c(SSc2c(C#N)c(C#N)c(N)n2-c2ccccc2)n(-c2ccccc2)c1N	-4	-6	0	7	111*	61*	Diaph ctr 10uM=-12;Diaph ctr 30uM=-18
COc1cccc(C(=O)CSc2nnc(-c3cc(OC)cc(OC)c3)o2)c1	7	4	0	3	-10	.
N#Cc1nc(Cc2ccccc2)oc1NCc1cccnc1	-8	5	-1	-4	-23	.
O=C(NC1CCCCC1)c1ccc(CNc2nc(=S)[nH]c3ccccc23)cc1	-3	5	0	8	-4	.
Cc1cc(C)c2oc(-c3ccc(C)c(NC(=S)NC(=O)c4cccs4)c3)nc2c1	1	-6	-2	3	-9	.
COC1(OC)C=CC(=O)C=C1NC(=O)c1ccccc1OC(C)=O	6	23*	-1	4	63*	64*	Diaph ctr 10uM=4;Diaph ctr 30uM=-5
O=[N+]([O-])c1ccc(S(=O)(=O)N2CCN=C2SCc2cccnc2)cc1	-11	2	-1	9	-18	.
O=C(Nc1cccnc1)C1CCC(CNS(=O)(=O)c2cccc3nsnc23)CC1 (centres undefined)	-3	0	-2	3	-9	.
COc1ccc(CNC(=O)c2cc(=O)c3cc(C)ccc3o2)cc1	5	-1	1	-3	5	.
Cn1sc2ccccc2c1=O	.	9	-1	-5	91*	52*	Diaph ctr 10uM=-13;Diaph ctr 30uM=8
CC1CCN(S(=O)(=O)c2nnc(NC(=O)c3cccc(Cl)c3)s2)CC1	-15	-6	-1	8	86*	42
CC(C)c1ccc(CN2CCSCC2)cc1	14	5	-1	2	5	.
CC(C)c1nnc(NC(=O)c2cc3ccccc3o2)s1	3	7	-1	0	66*	54*	Diaph ctr 10uM=35;Diaph ctr 30uM=10
O=C1c2ccccc2C(=O)c2c1oc(C(F)(F)F)c2C(=O)c1ccccc1	10	-22	1	-2	74*	16
O=C(NCC1CCCO1)c1ccc(Br)c(S(=O)(=O)N2CCOCC2)c1 (centres undefined)	-1	0	-1	-2	-3	.
CN(C1CCCCC1)S(=O)(=O)c1ccc(=S)[nH]c1	4	-5	-2	8	61*	17
COc1ccc(CCn2c(NN=C(C)C)nc3c2c(=O)[nH]c(=O)n3C)cc1	3	-1	-1	-5	118*	51*	Diaph ctr 10uM=-1;Diaph ctr 30uM=-7
Cc1cc(C)c[n+](C(C)C(=O)c2ccc(-c3ccccc3)cc2)c1 (centres undefined)	-2	5	-2	-1	0	.
CN(C(=O)c1cccc(NC(=O)Cc2cccc(NC(=O)C3CCCN(C(=O)C4CCCCC4)C3)c2)c1)C1CCC1 (centres undefined)	-11	-5	0	4	6	.
O=c1[nH]c(SCc2cccc(Cl)c2)nc2ccccc12	3	-4	3	5	14	.
CCn1c(CC(=O)Nc2ccc(F)cc2)nnc1SCC(=O)NC1CCCC1	-1	3	2	-3	-14	.
CN(C)S(=O)(=O)c1cccc(-n2sc3ccccc3c2=O)c1	2	47*	-4	6	115*	111*	Diaph ctr 10uM=-25;Diaph ctr 30uM=-24
SMILES	Beta2AR agonist	ABHD5 PLIN5 PPI	MC4R ag barr	MC4R antagonist	PfG6PD inh	PfG6PD confirm	others
COc1cc(-c2cc(OC)c(O)c(OC)c2)cc(OC)c1O	-3	-8	-3	-1	100*	72*	Diaph ctr 10uM=7;Diaph ctr 30uM=1
CCOC(=O)C1=C(CSc2nc(-c3ccncc3)ccc2C#N)OC(N)=C(C#N)C1c1ccc(OC)cc1 (centres undefined)	-6	3	-1	-5	59*	10
COc1ccc(/C=N/Nc2cc(C)nc3ccccc23)cc1	27	8	2	1	23	.
Cc1cc(NC(=O)CSc2nc(C)c(C)c(=O)[nH]2)no1	-1	3	0	20	-3	.
C[C@H]1CN([C@@H](C)CO)C(=O)CCCn2nncc2CO[C@@H]1CN(C)Cc1cccc(C(=O)O)c1	.	10	.	.	.	.
CC(C)(C)c1ccc(OCCn2nc(C(=O)O)c3ccccc3c2=O)cc1	0	-7	2	-1	62*	-2
Cn1cc(S(=O)(=O)CC(=O)Nc2ccc(Br)cc2)c2ccccc21	-8	-4	1	-4	87*	39
O=C(Nc1ccc2c(c1)N(Cc1ccccc1)C(=O)c1ccccc1S2)NC1CC1	3	-6	-1	7	14	.
C/C(=N\Nc1ccc([N+](=O)[O-])cc1)c1ccc(O)cc1	-215	10	-3	-8	66*	2
Oc1ccc2ccccc2c1-c1sc(Nc2ccccc2)n[n+]1-c1ccc(F)cc1	-171	2	2	4	6	.
O=C(Nc1cccc(S(=O)(=O)Nc2ccccc2F)c1)c1ccc2ccccc2n1	12	-4	-2	4	76*	49
CC(C)n1c(=S)[nH]c2c1c(=O)[nH]c(=O)n2C	-2	-14	-2	1	67*	33
NC(=O)c1cc([N+](=O)[O-])ccc1NCc1ccc(O)cc1	-2	3	0	1	17	.
O=C(COc1ccc(S(=O)(=O)N2CCOCC2)cc1Cl)NCC1CCCO1 (centres undefined)	-8	-3	-1	9	-12	.
C=CCn1c(SCc2cccc3ccccc23)nnc1-c1cccnc1	-3	-9	1	7	20	.
CC(=O)N1CCc2c(sc(NC(=O)c3ccc([N+](=O)[O-])o3)c2C#N)C1	10	17	0	-8	60*	13
CC(=O)OCCNc1cc(N2CCN(C)CC2)c2noc3c2c1C(=O)c1ccccc1-3	-66	-8	-1	-19	85*	-26
CCOC(=O)c1sc(N/N=C/c2ccccc2)nc1C	-9	-13	0	11	66*	23
Cn1cc(C(CO)Cc2ccccc2)c2ccccc21 (centres undefined)	7	-5	-1	14	88*	40
Cc1ccc(Nc2n[nH]c(=S)s2)c(C)c1	.	-19	-2	11	71*	14
Cc1ccc(S(=O)(=O)N2CCN(C(=O)CN3CCN(c4ccc(O)cc4)CC3)CC2)cc1	-4	6	1	5	64*	25
COc1cnn(-c2ccccc2)c(=O)c1SCc1ccc(Cl)cc1Cl	-2	-3	1	-3	66*	-3
Cc1ccc2cccc(S(=O)(=O)N3CCCc4ccccc43)c2n1	0	0	-2	6	67*	33
CC(C)(C(=O)N[C@H](CO)c1ccccc1)C(=O)N[C@H](CO)c1ccccc1	1	-1	-2	-1	-2	.
